An excerpt weighted towards active compounds, which were near 2.2% of everything screened.
Efflux pump inh = blocks antifungal efflux pumps in multiplex yeast assay | inhibition, % at 10 µM | S. cerevisiae Candida pump triplex, Nile Red efflux | 0.44% of 330,000 active;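 active means plate passing quality check with inhibition over a set limit, or well fluorescence over plate mean plus 4 SD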;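 further: Nile Red retained in pooled yeast measured as flow cytometry median fluorescence; 0% = buffer negative control and 100% = Enniatin B positive control; higher means more Nile Red kept so more efflux inhibition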
AI-2 QS mod = modulates the Vibrio harveyi AI-2 quorum sensing system; AID 2094; 0.4% of 300,000 active; activity change, % at 7.5 µM; Vibrio harveyi JMH597 AI-2 luminescence/OD600 ratio, 9 h; active compounds read low; strain lacks LuxN and CqsS sensors; 0 = neutral-control median; in the data active means activity change below about -75%, passing the limit was not always enough; inconclusive means no clear call, values can overlap the other calls;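 further: luminescence divided by OD600 gain over 9 h not by final OD600 alone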
PolyA inh = blocks polyadenylation in yeast reporter cells. 0.02% of 300,000 active. activity score, % at 12 µM. S. cerevisiae SKY197-pL101 polyadenylation reporter, beta-gal luminescence; efflux-impaired pdr1/pdr3 knockout yeast; score 100 = 6 SD above DMSO. AID 1875;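 active means lowest replicate activity score at least 50, where 100 means six control SD above control mean; inconclusive means lowest score under 50 but half or more replicates reach 50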;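 further: yeast exposed to compound for 9 h at 30 °C; higher score means more reporter readthrough which indicates perturbed polyadenylation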
HDAC3 inh = human HDAC3 inhibition | O15379 | 0.15% of 320,000 active | inhibition, % at 8.3 µM | recombinant HDAC3, fluorogenic peptide/trypsin coupled, fluorescence; in the data active means inhibition above about 26%, passing the limit was not always enough; inconclusive means no clear call, values can overlap the other calls
Target sequence (O15379 whole entry, looked up): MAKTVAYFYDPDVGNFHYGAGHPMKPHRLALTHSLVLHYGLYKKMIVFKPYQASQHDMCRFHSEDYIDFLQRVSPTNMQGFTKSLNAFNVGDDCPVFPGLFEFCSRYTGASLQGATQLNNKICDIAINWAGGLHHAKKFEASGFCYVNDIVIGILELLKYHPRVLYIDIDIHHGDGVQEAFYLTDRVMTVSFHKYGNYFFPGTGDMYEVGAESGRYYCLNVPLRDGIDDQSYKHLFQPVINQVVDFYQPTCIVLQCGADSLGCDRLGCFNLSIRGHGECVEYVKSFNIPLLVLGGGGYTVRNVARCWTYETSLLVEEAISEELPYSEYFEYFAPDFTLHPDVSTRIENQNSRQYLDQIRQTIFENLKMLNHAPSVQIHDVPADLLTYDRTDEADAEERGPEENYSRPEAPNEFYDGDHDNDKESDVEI
T cruzi inh = T. cruzi replication inhibition; AID 1885; inhibition, % (test concentration not listed); 1.4% of 300,000 active; T. cruzi beta-gal in NIH3T3, luminescence, 90 h;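 active means mean inhibition across valid replicates above about 55%, limit read from the data; inconclusive means mean below that limit but half or more replicates reach it; inactive means mean below it, under half of replicates reach it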;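 further: signal also drops with host cell toxicity which is not excluded here; 0% = plate median of DMSO wells and 100% = zero luminescence signal; higher percent means less beta-gal luminescence so fewer parasites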
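Assay system: NIH/3T3 host cells with β-galactosidase reporter T. cruzi; input: 5,000 host fibroblasts per well; compound: single 50 nL compound addition per well in DMSO; timing: ≥90 h infection period, 3 h prior cell attachment; measured by: GalScreen β-gal luminescence, detergent lysis, 60 min; evaluation: percent inhibition of parasite-derived β-gal signal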
JMH597 growth = retest: inhibitors of Vibrio harveyi JMH597 growth; shares compounds with AI-2 QS mod; OD600 absorbance, 9 h; lacks LuxN and CqsS sensors; growth inhibition, % at 7.5 µM; 1% of 750 active;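 active means every replicate shows growth inhibition above 50%; inconclusive means at least half, but not all, replicates pass that cutoff; inactive means fewer than half of replicates pass it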
BB721 const-QS lum = retest counter-screen: BB721 constitutive quorum sensing luminescence decrease; shares compounds with AI-2 QS mod; Vibrio harveyi BB721 luminescence, 9 h; inhibition, % at 7.5 µM; 95% of 750 active; AID 2727;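 active means inhibition above about 80% in every replicate, not just on average, limit read from the data; inconclusive means at least half of replicates past the limit, but not all; inactive means fewer than half of replicates past the limit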
BB721 growth = retest Vibrio harveyi BB721 growth inhibition. shares compounds with AI-2 QS mod. OD600 absorbance, 9 h. growth inhibition, % at 7.5 µM. 3% of 750 active. AID 2728;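 active means every replicate shows growth inhibition above 50%; inconclusive means at least half but not all replicates above 50% inhibition; inactive means under half of replicates above 50% inhibition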
AI-2 QS JMH597 = Vibrio harveyi AI-2 signaling luminescence modulation – JMH597 strain, confirmation. shares compounds with AI-2 QS mod. Vibrio harveyi JMH597 AI-2 quorum sensing luminescence, 9 h; luxN and CqsS knockout, AI-2 only. inhibition, % at 7.5 µM. 97% of 750 active;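 active means every replicate shows more than 75% inhibition of signal versus neutral control wells; inconclusive means half to three quarters of replicates exceed 75% inhibition; inactive means fewer than half of replicates exceed 75% inhibition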
Starred values were filed as active, the others as inactive; ? = inconclusive; nt = no result given.

SMILES	Efflux pump inh	AI-2 QS mod	PolyA inh	HDAC3 inh	T cruzi inh	JMH597 growth	BB721 const-QS lum	BB721 growth	AI-2 QS JMH597
CCCCc1cc(=O)oc2c(C)c(OCC(=O)N3C[C@H]4C[C@@H](C3)c3cccc(=O)n3C4)ccc12	0.2	22.5	-20.6	2.4	20.2	nt	nt	nt	nt
O=c1[nH]c(C2CCN(S(=O)(=O)c3ccc(C(F)(F)F)cc3)CC2)nc2c1nnn2Cc1cccc(F)c1	-0.2	13.9	3.4	5.1	6.4	nt	nt	nt	nt
CCC1(c2ccccc2)NC(=O)N(CC(=O)NCc2ccc(C)cc2)C1=O (configuration not stated)	-0.1	-90.8*	-11.2	9.3	-18.5	-12.9	94.2*	-31.4	96.8*
COc1cc(/C=N\NC(=O)Cn2nnc3ccccc32)cc(OC)c1OC	0.4	-87.1*	-2.5	-0.6	-6.1	-3.5	92.7*	-34.1	95.9*
Cc1nn(Cc2ccccc2)c(Cl)c1C(=O)OCC(=O)NC(=O)NC12CC3CC(CC(C3)C1)C2	0.4	24.9	0.7	0.4	23.4	nt	nt	nt	nt
Cn1nc(C(F)(F)F)c2cc(NC(=O)OCc3ccc(F)cc3)sc21	0.0	-92.8*	-9.1	19.6	35.6	13.2	98.7*	39.9	98.1*
CCC1(c2ccccc2)NC(=O)N(CC(=O)Nc2ccc(OC)nc2)C1=O (configuration not stated)	-0.1	-87.6*	-17.2	1.2	-7.9	2.0	89.8*	-0.4	94.3*
Cc1c(C(C)NC(=O)c2cc(COc3cccc4cnccc34)on2)cnn1C (configuration not stated)	0.0	-81.1*	3.0	-20.4	8.9	19.2	80.5*	18.3	87.7*
Cc1cc(NC(=O)CN2C(=O)c3ccccc3C2=O)no1	0.0	?	10.6	9.6	-3.0	-1.8	83.7*	-5.3	87.1*
CCOc1ccc2c(c1)C(C)=CC(C)(C)N2S(=O)(=O)c1ccc(F)cc1	0.1	15.1	-1.5	3.9	-12.2	nt	nt	nt	nt
CC(NC(=O)COC(=O)c1ccc[nH]c1=O)c1ccccc1 (configuration not stated)	0.4	nt	nt	5.1	nt	nt	nt	nt	nt
CC(C)c1ccc(NC(=O)C2CSC3(C)CCC(=O)N23)cc1 (configuration not stated)	-0.1	-91.3*	14.5	-2.0	16.8	3.2	93.2*	1.1	96.0*
Cc1ccccc1NCCC(=O)Nc1ccc(Cl)cc1	-0.1	-83.7*	18.9	-0.3	2.1	4.2	96.6*	-1.4	97.4*
O=C(NCc1cccc(Cl)c1)c1ccc2ccccc2n1	0.0	-19.3	4.2	2.8	-2.4	nt	nt	nt	nt
S=C(NCC1CCCO1)N1CCN(c2ccccc2)CC1 (configuration not stated)	-0.3	10.1	10.5	0.5	8.3	nt	nt	nt	nt
CC(=O)N(CCCN(C)C)Cc1ccccn1	0.0	6.8	0.0	-6.9	7.4	nt	nt	nt	nt
Cc1ccc(Sc2ccc(S(=O)(=O)Nc3ccc(CC(=O)O)cc3)cc2)cc1C	0.0	nt	nt	-1.2	nt	nt	nt	nt	nt
O=C(/C=C/c1cccc(Br)c1)NCc1ccncc1	0.0	-47.7	3.0	-3.2	-10.9	nt	nt	nt	nt
Cc1ccc2nc(NC(=O)C3CCN(C(=O)c4ccc(F)cc4)CC3)sc2c1	-0.1	11.6	-14.5	6.2	16.3	nt	nt	nt	nt
Cc1ccc(CNc2ccc3c(c2)ncn3C)cc1	0.3	-81.9*	9.9	-1.9	7.6	17.5	90.6*	-15.3	94.5*
Oc1oc(-c2ccccc2)nc1C=NCc1ccccc1	0.0	?	-1.3	1.8	13.9	13.8	92.9*	22.1	95.3*
CCOc1ccc(N(CC(=O)NCc2ccc(F)cc2)C(=O)CCC(=O)Nc2nccs2)cc1	-0.1	48.4	-1.2	2.9	9.8	nt	nt	nt	nt
CCc1ccc(CNc2ccc3c(c2)ncn3C)cc1	-0.2	-90.6*	-3.9	nt	10.0	26.9	95.6*	8.2	97.9*
Cc1ccc2nc(SCC(=O)Nc3cc(C)on3)nc(=O)n2c1	-0.1	13.3	2.2	-4.9	-7.7	nt	nt	nt	nt
